Results from paper PMC11101930 (International Journal for Parasitology: Drugs and Drug …, 2024).
pEC50: −log10 of the molar value. Where a name gives a salt, the structure may show the parent alone. Read-outs that look alike come from different tables or passages of the source.

Experiments:
[1] = system: newly transformed schistosomula (NTS); experiment: In vitro screening of newly transformed schistosomula; assay type: cell-based, Schistosoma mansoni; conditions: 72 h, read-out: NTS EC50
Method in brief: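 Cercariae shed from Biomphalaria glabrata under light for 4 h were mechanically transformed and kept in M199 with 5% FCS, antibiotic mastermix and pen./strep. at 37 °C, 5% CO2. 40–50 larvae per well were exposed to 10, 7.5, 5, 3.75, 2.5, 1 or 0.25 μM test compound, with DMSO (<1%) as control. Viability was scored visually at 24 and 72 h (0–3, 0.5 steps), and the assay was repeated once. Scores were normalized to vehicle, and EC50 came from a four- or two-parameter sigmoid least-squares fit.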

adult S. mansoni = experiment: In vitro screening of adult S. mansoni worms, visual viability scoring; assay type: cell-based; conditions: Schistosoma mansoni, 72 h, read-out: Adult S. mansoni EC50
Method in brief: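 Adult worms were recovered from mouse mesenteric veins at day 49 post-infection and held in RPMI 1640 with 5% FCS and antibiotics at 37 °C, 5% CO2. Two worm pairs per well were exposed to 40, 30, 20, 10, 7.5, 5, 2.5 or 1 μM test compound, with DMSO (<1%) as control. Viability was scored visually at 24 and 72 h (0–3, 0.5 steps). Duplicates, repeated once. Scores were normalized to vehicle, and EC50 came from a four-parameter sigmoid fit (two-parameter if not applicable).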

S. mansoni = experiment: In vivo efficacy study in S. mansoni-infected mice; set-up: species or system Schistosoma mansoni; conditions: single oral gavage, 200 mg/kg (1) or 100 mg/kg (19); for Mean number of worms (SD): 21 days post-dosing
Method in brief: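 Female NMRI mice (three weeks old, acclimatized one week) were each infected with 100 cercariae subcutaneously in the nuchal fold. At day 49 they received one oral gavage of test compound in Tween 80/ethanol (70:30, 10% of volume) plus tap water (sonicated, 35 °C); there were four mice per group and four untreated controls. Mice were killed 21 days post-dosing, and worms from mesenteric veins and liver were sexed, counted, and classed as dead or alive. Worm burden reduction was based on living worms versus controls, with a Kruskal-Wallis test.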

[2] = Metabolic stability assay in murine liver microsomes; assay type: in vitro ADME; conditions: for Microsomal stability t1/2: murine liver microsomes, 1 μM, 37 °C
Method in brief: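 Test compound (1 μM) was incubated at 37 °C with mouse liver microsomes (0.5 mg/ml protein) in potassium phosphate buffer, pH 7.4, with 1.0 mM EDTA. Reactions were started with NADPH and quenched with ice-cold acetonitrile every 15 min up to 1 h. Depletion was followed by LC-MS/MS (ESI+, C18) against internal standards. A first-order exponential decay fit gave t1/2, and CLint was derived assuming hepatic blood flow of 90 ml/min/kg.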

P. falciparum D6 strain = experiment: Antimalarial activity against P. falciparum D6 strain; assay type: cell-based, Plasmodium falciparum; conditions: among the 11 compounds most active against adult S. mansoni

Row | SMILES | pEC50 ([1]; Schistosoma mansoni) | pEC50 (adult S. mansoni) | other results
1 | Cl.N=C(NN=CCc1ccc(OC(F)F)cc1)NN=CCc1ccc(OC(F)F)cc1 [Compound 19, 2,2’-Bis[(4-difluoromethoxyphenyl)ethylidene]carbonimidic Dihydrazide Hydrochloride] | 5.55 | 5.56 | Tolerability in mice (S. mansoni): well tolerated; Mean number of worms (SD) (S. mansoni): 28.3 (10.6)
2 | Cl.N#Cc1cccc(C=NNC(=N)NN=Cc2cccc(C#N)c2)c1 [Compound 21, 2,2’-Bis[(3-cyanophenyl)methylene]carbonimidic Dihydrazide Hydrochloride] | 5.78 | 5.39 | Microsomal stability t1/2 [2]: 58 min
3 | N=C(NN=Cc1ccc([N+](=O)[O-])cc1)NN=Cc1ccc([N+](=O)[O-])cc1 [Compound 27, 2,2’-Bis[(4-nitrophenyl)methylene]carbonimidic Dihydrazide Hydrochloride] | 5.24 | – | –
4 | N=C(NN=Cc1ccc(OC(F)F)cc1)NN=Cc1ccc(OC(F)F)cc1 [Compound 18, 2,2’-Bis[(4-difluoromethoxyphenyl)methylene]carbonimidic Dihydrazide Hydrochloride] | 5.33 | 5.29 | –
5 | N=C(NN=CCc1ccc(OC(F)(F)F)cc1)NN=CCc1ccc(OC(F)(F)F)cc1 [Compound 17, 2,2’-Bis[(4-trifluoromethoxyphenyl)ethylidene]carbonimidic Dihydrazide Hydrochloride] | 5.70 | 5.31 | –
6 | N=C(NN=Cc1ccc(OC(F)(F)F)cc1)NN=Cc1ccc(OC(F)(F)F)cc1 [Compound 16, 2,2’-Bis[(4-trifluoromethoxyphenyl)methylene]carbonimidic Dihydrazide Hydrochloride] | 5.48 | 5.09 | –
7 | N=C(NN=Cc1ccc(-c2ccccc2)cc1)NN=Cc1ccc(-c2ccccc2)cc1 [Compound 26, 2,2’-Bis[(4-diphenyl)methylene]carbonimidic Dihydrazide Hydrochloride] | – | – | pEC50 ([1]; four- (a) or two-parameter (b) sigmoid fit): 5.35
8 | N#Cc1cccc(CC=NNC(=N)NN=CCc2cccc(C#N)c2)c1 [Compound 23, 2,2’-Bis[(3-cyanophenyl)ethylidene]carbonimidic Dihydrazide Hydrochloride] | 5.95 | 5.57 | –
9 | N=C(NN=Cc1ccc(N2CCOCC2)cc1)NN=Cc1ccc(N2CCOCC2)cc1 [Compound 33, 2,2’-Bis[(4-morpholinophenyl)methylene]carbonimidic Dihydrazide Hydrochloride] | 5.61 | 5.19 | –
10 | N=C(NN=Cc1ccc(C(F)(F)F)cc1)NN=Cc1ccc(C(F)(F)F)cc1 [Compound 12, 2,2’-Bis[(4-trifluoromethylphenyl)methylene]carbonimidic Dihydrazide Hydrochloride] | 5.21 | – | –
11 | Cl.N#Cc1cc(C=NNC(=N)NN=Cc2ccc(F)c(C#N)c2)ccc1F [Compound 1, 2,2’-Bis[(3-cyano-4-fluorophenyl)methylene]carbonimidic Dihydrazide Hydrochloride] | 5.90 | 5.26 | Antimalarial activity in vitro and in vivo (ranking) (P. falciparum D6 strain): most potent antimalarial activity in vitro and in vivo; Tolerability in mice (S. mansoni): well tolerated; Mean number of worms (SD) (S. mansoni): 24.3 (4.3); Microsomal stability t1/2 [2]: 186 min

Second part, led by results:

Row | pEC50 ([1]; Schistosoma mansoni) | SMILES | pEC50 (adult S. mansoni) | other results
12 | 5.60 | N=C(N/N=C/c1ccc2ccccc2n1)N/N=C/c1ccc2ccccc2n1 [Compound 62, (E)-N'-((E)-quinolin-2-ylmethylene)-2-(quinolin-2-ylmethylene)hydrazine-1-carboximidhydrazide Hydrochloride] | 5.13 | –
13 | 6.19 | N=C(N/N=C/c1cnc2ccccc2c1)N/N=C/c1cnc2ccccc2c1 [Compound 63, (E)-N'-((E)-quinolin-3-ylmethylene)-2-(quinolin-3-ylmethylene)hydrazine-1-carboximidhydrazide Hydrochloride] | – | –
14 | 5.35 | N=C(N/N=C/c1ccc(Oc2ccc(F)cc2)cc1)N/N=C/c1ccc(Oc2ccc(F)cc2)cc1 [Compound 58, N',2-bis((E)-4-(4-fluorophenoxy)benzylidene)hydrazine-1-carboximidhydrazide Hydrochloride] | 5.07 | –
15 | 5.40 | Cl.N#Cc1cc(/C=N/NC(=N)N/N=C/c2ccc(OC(F)(F)F)cc2)ccc1F [Compound 77, N'-((E)-3-cyano-4-fluorobenzylidene)-2-((E)-4-(trifluoromethoxy)benzylidene)hydrazine-1-carboximidhydrazide Hydrochloride] | 5.17 | half-life at 1 μM ([2]; mouse, liver microsomes, pH 7.4): 280 min
16 | 5.80 | N=C(N/N=C/c1ccnc2ccccc12)N/N=C/c1ccnc2ccccc12 [Compound 64, (E)-N'-((E)-quinolin-4-ylmethylene)-2-(quinolin-4-ylmethylene)hydrazine-1-carboximidhydrazide Hydrochloride] | – | –
17 | 5.35 | C#CCOc1ccc(/C=N/NC(=N)N/N=C/c2ccc(C(=O)c3ccccc3)cc2)cc1 [Compound 86, N'-((E)-4-benzoylbenzylidene)-2-((E)-4-(prop-2-yn-1-yloxy)benzylidene)hydrazine-1-carboximidhydrazide Hydrochloride] | – | –
18 | 5.42 | N=C(N/N=C/c1ccc(Oc2ccccc2)cc1)N/N=C/c1ccc(Oc2ccccc2)cc1 [Compound 57, N',2-bis((E)-4-phenoxybenzylidene)hydrazine-1-carboximidhydrazide Hydrochloride] | 5.15 | –
19 | 5.57 | N=C(N/N=C/c1ccc(Oc2ccc(Cl)cc2)cc1)N/N=C/c1ccc(Oc2ccc(Cl)cc2)cc1 [Compound 59, N',2-bis((E)-4-(4-chlorophenoxy)benzylidene)hydrazine-1-carboximidhydrazide Hydrochloride] | 5.26 | –
20 | 5.57 | COc1cc(OC)c(CC=NNC(=N)NN=CCc2cc(Cl)c(OC)cc2OC)cc1Cl [Compound 37, 2,2’-Bis[(2,4-dimethoxy-5-chlorophenyl)ethylidene]carbonimidic Dihydrazide Hydrochloride] | – | –
21 | 5.48 | N=C(N/N=C/c1cccc([N+](=O)[O-])c1)N/N=C/c1cccc([N+](=O)[O-])c1 [Compound 49, N',2-bis((E)-3-nitrobenzylidene)hydrazine-1-carboximidhydrazide Hydrochloride] | 5.02 | –
22 | 5.91 | N#Cc1cc(/C=N/NC(=N)N/N=C/c2ccc(Cl)c(C#N)c2)ccc1Cl [Compound 71, N',2-bis((E)-4-chloro-3-cyanobenzylidene)hydrazine-1-carboximidhydrazide Hydrochloride] | – | –
23 | 5.47 | N=C(N/N=C/c1ccc(-c2ccc(F)cc2)cc1)N/N=C/c1ccc(-c2ccc(F)cc2)cc1 [Compound 53, (E)-2-((4'-fluoro-[1,1'-biphenyl]-4-yl)methylene)-N'-((E)-(4'-fluoro-[1,1'-biphenyl]-4-yl)methylene)hydrazine-1-carboximidhydrazide Hydrochloride] | – | –
24 | 5.51 | N=C(N/N=C/c1cccc(-c2ccccc2)c1)N/N=C/c1cccc(-c2ccccc2)c1 [Compound 52, (E)-N'-((E)-[1,1'-biphenyl]-3-ylmethylene)-2-([1,1'-biphenyl]-3-ylmethylene)hydrazine-1-carboximidhydrazide Hydrochloride] | 5.12 | –
